Results published in ChEMBL document CHEMBL1150167, “Sesquiterpenes from Ferula penninervis” (2002).

Key:
Type in all cases: functional
[1] = Inhibition of lipopolysaccharide IL1-beta production in human PMNC at 0.3 ug/mL by ELISA
Summary of the method: (§1)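 Cytokine (IL-1β, IL-2, IL-4, TNF) concentrations were measured directly by ELISA in the culture supernatants. The paper attributes the cytokines to macrophages in the culture.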

[2] = Inhibition of lipopolysaccharide TNFalpha production in human PMNC at 0.3 ug/mL by ELISA; summary of the method: as §1
[3] = Inhibition of lipopolysaccharide IL2 production in human PMNC at 0.3 ug/mL by ELISA; summary of the method: as §1
[4] = Inhibition of lipopolysaccharide IL4 production in human PMNC at 0.3 ug/mL by ELISA; summary of the method: as §1

For `C[C@]12C=CC(=O)C=C1CC[C@@H]1[C@@H]2[C@@H](O)C[C@@]2(C)[C@H]1CC[C@]2(O)C(=O)CO` [PREDNISOLONE], which inhibition at 0.3 µg/mL [1] is on record?
Its inhibition at 0.3 µg/mL is 24.8%.

What about the inhibition at 0.3 µg/mL [2] of the same compound?
The inhibition at 0.3 µg/mL was 47.9%.

And the inhibition at 0.3 µg/mL [3]?
Its inhibition at 0.3 µg/mL is 30.6%.

And the inhibition at 0.3 µg/mL [4]?
The inhibition at 0.3 µg/mL was 40.7%.
